pEC50: −log10 of the molar value.

The test system of the first data set is Hepatitis C virus. Description: Antiviral activity against Hepatitis C virus genotype 1b infected in human Huh-7.5.1 cells after 48 to 72 hrs by luciferase reporter assay. Type of data set: functional, organism-based, Hepacivirus hominis.
Conditions: not given
(A reporter such as luciferase makes a cellular process visible.)
Regarding `CCCCCCCCCCCCCCCCCCOCCOP(=O)(O)CO[C@H](CO)Cn1cnc2c(N)ncnc21`, the pEC50 was 5.81.
In turn, `CCCCCCCCCCCCCCCCOCCCOP(=O)(O)CO[C@H](COC)Cn1cnc2c(OC)ncnc21` gave a pEC50 of 5.05.
The same measure, in the same setting: with `CCCCCCCCCCCCCCCCCCOCCOP(=O)(O)CO[C@H](COC)Cn1ccc(N)nc1=O` the figure was below 3.82.
On the same count and under the same terms, with `CCCCCCCCCCCCCCCCOCCCOP(=O)(O)CO[C@H](COC)Cn1cnc2c(N)nc(N)nc21` the figure was 4.67.
With `CCCCCCCCCCCCCCCCOCCCOP(=O)(O)CO[C@H](COC)Cn1cnc2c(N)ncnc21`, the negative logarithm of the EC50 (pEC50) was 5.63.
On the same count and under the same terms, with `CCCCCCCCCCCCCCCCOCCCOP(=O)(O)COC(COC(C)C)Cn1cnc2c(N)ncnc21` (racemic) the figure was 4.29.
In turn, `CCCCCCCCCCCCCCCCOCCCOP(=O)(O)CO[C@H](COC)Cn1cnc2c(=O)[nH]c(N)nc21` showed a pEC50 of 4.66.
The same measure, in the same setting: with `CCCCCCCCCCCCCCCCOCCCOP(=O)(O)COC(COCC)Cn1cnc2c(N)ncnc21` (racemic) the figure was 5.12; with `CCCCCCCCCCCCCCCCCCOCCOP(=O)(O)CO[C@@H](COC)Cn1cnc2c(N)nc(N)nc21`, 4.59.

In a further data set the test system is Hepatitis C virus. The data set can be described thus: Antiviral activity against HCV JFH-1 infected in human Huh-7.5.1 cells after 48 to 72 hrs by luciferase reporter assay. It is filed as functional, organism-based, Hepacivirus hominis. The conditions noted are these: JFH-1, Huh-7.5.1.
As to `CCCCCCCCCCCCCCCCCCOCCOP(=O)(O)CO[C@H](CO)Cn1cnc2c(N)ncnc21`, the pEC50 was 5.78.
On the same count and under the same terms, with `CCCCCCCCCCCCCCCCOCCCOP(=O)(O)CO[C@H](COC)Cn1cnc2c(OC)ncnc21` the figure was 4.90; with `CCCCCCCCCCCCCCCCCCOCCOP(=O)(O)CO[C@H](COC)Cn1ccc(N)nc1=O`, below 3.82.
For the molecule `CCCCCCCCCCCCCCCCOCCCOP(=O)(O)CO[C@H](COC)Cn1cnc2c(N)nc(N)nc21`, the pEC50 was 4.63.
The same measure, in the same setting: with `CCCCCCCCCCCCCCCCOCCCOP(=O)(O)CO[C@H](COC)Cn1cnc2c(N)ncnc21` the figure was 5.33; with `CCCCCCCCCCCCCCCCOCCCOP(=O)(O)COC(COC(C)C)Cn1cnc2c(N)ncnc21` (racemic), 4.01.
On the same count and under the same terms, with `CCCCCCCCCCCCCCCCOCCCOP(=O)(O)CO[C@H](COC)Cn1cnc2c(=O)[nH]c(N)nc21` the figure was 4.61.
For the molecule `CCCCCCCCCCCCCCCCOCCCOP(=O)(O)COC(COCC)Cn1cnc2c(N)ncnc21` (racemic), the pEC50 was 5.05.
`CCCCCCCCCCCCCCCCCCOCCOP(=O)(O)CO[C@@H](COC)Cn1cnc2c(N)nc(N)nc21` gave a pEC50 of 4.59.

System in a further data set: not listed separately
The data set can be described thus: Cytotoxicity against human Huh7.5.1 cells by fluorescent cell viability assay. It is filed as cell-based, Huh-7. The conditions noted are these: Huh7.5.1 cells.
The molecule `CCCCCCCCCCCCCCCCOCCCOP(=O)(O)CO[C@H](COC)Cn1cnc2c(OC)ncnc21` came in with a CC50 above 150 µM.
On the same count and under the same terms, with `CCCCCCCCCCCCCCCCCCOCCOP(=O)(O)CO[C@H](COC)Cn1ccc(N)nc1=O` the figure was above 150 µM.
Still for that read-out and setting: with `CCCCCCCCCCCCCCCCOCCCOP(=O)(O)CO[C@H](COC)Cn1cnc2c(N)ncnc21` the figure was above 150 µM; with `CCCCCCCCCCCCCCCCOCCCOP(=O)(O)CO[C@H](COC)Cn1cnc2c(=O)[nH]c(N)nc21`, above 150 µM.
On the same count and under the same terms, for `CCCCCCCCCCCCCCCCCCOCCOP(=O)(O)CO[C@@H](COC)Cn1cnc2c(N)nc(N)nc21` the value was above 150 µM.

The same data set, now with this note: huh-7.
Molecule `CCCCCCCCCCCCCCCCCCOCCOP(=O)(O)CO[C@H](CO)Cn1cnc2c(N)ncnc21` came in with a CC50 of 35.6 µM. That is a double-digit micromolar value.
Same read-out and setting: with `CCCCCCCCCCCCCCCCOCCCOP(=O)(O)CO[C@H](COC)Cn1cnc2c(N)nc(N)nc21` the figure was 91.5 µM.
Still for that read-out and setting: with `CCCCCCCCCCCCCCCCOCCCOP(=O)(O)COC(COC(C)C)Cn1cnc2c(N)ncnc21` (racemic) the figure was 100 µM; with `CCCCCCCCCCCCCCCCOCCCOP(=O)(O)COC(COCC)Cn1cnc2c(N)ncnc21` (racemic), 99 µM.

Another data set deals with Human immunodeficiency virus 1. Description: Antiviral activity against HIV-1 LAI infected in human MT2 cells assessed as p24 antigen production after 4 days by ELISA. The conditions noted are these: Human immunodeficiency virus 1, LAI, MT2, 96 h. Type of data set: functional, organism-based. An outline of the steps: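 MT-2 cells in RPMI 1640 with 10% FBS, 10 mM HEPES, penicillin/streptomycin, inoculated with HIV-1 LAI at MOI 0.001 TCID50/cell; threefold serial drug dilutions, three wells each.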
(In general: ELISA stands for enzyme-linked immunosorbent assay.)
Take `CCCCCCCCCCCCCCCCCCOCCOP(=O)(O)CO[C@H](CO)Cn1cnc2c(N)ncnc21`: the pEC50 was 10.00.
The same measure, in the same setting: with `CCCCCCCCCCCCCCCCOCCCOP(=O)(O)CO[C@H](COC)Cn1cnc2c(OC)ncnc21` the figure was below 5.00; with `CCCCCCCCCCCCCCCCCCOCCOP(=O)(O)CO[C@H](COC)Cn1ccc(N)nc1=O`, 4.90; with `CCCCCCCCCCCCCCCCOCCCOP(=O)(O)CO[C@H](COC)Cn1cnc2c(N)nc(N)nc21`, 5.34.
Still for that read-out and setting: with `CCCCCCCCCCCCCCCCOCCCOP(=O)(O)CO[C@H](COC)Cn1cnc2c(N)ncnc21` the figure was 6.70.
Same read-out and setting: with `CCCCCCCCCCCCCCCCOCCCOP(=O)(O)COC(COC(C)C)Cn1cnc2c(N)ncnc21` (racemic) the figure was below 5.00; with `CCCCCCCCCCCCCCCCOCCCOP(=O)(O)CO[C@H](COC)Cn1cnc2c(=O)[nH]c(N)nc21`, 5.69; with `CCCCCCCCCCCCCCCCOCCCOP(=O)(O)COC(COCC)Cn1cnc2c(N)ncnc21` (racemic), below 5.00.
As to `CCCCCCCCCCCCCCCCCCOCCOP(=O)(O)CO[C@@H](COC)Cn1cnc2c(N)nc(N)nc21`, the pEC50 was 7.40.

System in another data set: not listed separately
The data set can be described thus: Selectivity index, ratio of CC50 for human MT2 cells to EC50 for HIV-1 LAI infected in human MT2 cells. It is filed as toxicity, cell-based. The conditions noted are these: read-out: Ratio CC50/EC50.
As to `CCCCCCCCCCCCCCCCCCOCCOP(=O)(O)CO[C@H](COC)Cn1ccc(N)nc1=O`, the selectivity ratio is 4.8.

A further data set relates to Human alphaherpesvirus 1. Description: Antiviral activity against Human herpesvirus 1 infected in human HFF cells after 3 days by Plaque reduction assay. It is filed as functional, organism-based. Conditions: Human alphaherpesvirus 1, HFF, 72 h.
Regarding `CCCCCCCCCCCCCCCCCCOCCOP(=O)(O)CO[C@H](CO)Cn1cnc2c(N)ncnc21`, the pEC50 is above 10.00.

The subject of a further data set is MT2. The data set can be described thus: Cytotoxicity against human MT2 cells after 72 hrs by propidium iodide staining-based flow cytometry. Type of data set: cell-based. Conditions: mt2, 72 h. (Flow cytometry measures light scatter and fluorescence of single cells or particles in a stream.)
`CCCCCCCCCCCCCCCCCCOCCOP(=O)(O)CO[C@H](CO)Cn1cnc2c(N)ncnc21` returned a CC50 of 0.033 µM. In other words, the double-digit nanomolar range.
On the same count and under the same terms, for `CCCCCCCCCCCCCCCCOCCCOP(=O)(O)CO[C@H](COC)Cn1cnc2c(OC)ncnc21` the value was 22 µM.
Still for that read-out and setting: for `CCCCCCCCCCCCCCCCCCOCCOP(=O)(O)CO[C@H](COC)Cn1ccc(N)nc1=O` the value was 60.7 µM; for `CCCCCCCCCCCCCCCCOCCCOP(=O)(O)CO[C@H](COC)Cn1cnc2c(N)nc(N)nc21`, 22.7 µM; for `CCCCCCCCCCCCCCCCOCCCOP(=O)(O)CO[C@H](COC)Cn1cnc2c(N)ncnc21`, 32 µM.
Still for that read-out and setting: with `CCCCCCCCCCCCCCCCOCCCOP(=O)(O)COC(COC(C)C)Cn1cnc2c(N)ncnc21` (racemic) the figure was 30.3 µM; with `CCCCCCCCCCCCCCCCOCCCOP(=O)(O)CO[C@H](COC)Cn1cnc2c(=O)[nH]c(N)nc21`, 29.3 µM.
Turning to `CCCCCCCCCCCCCCCCOCCCOP(=O)(O)COC(COCC)Cn1cnc2c(N)ncnc21` (racemic), the CC50 amounted to 23.6 µM.
Same read-out and setting: for `CCCCCCCCCCCCCCCCCCOCCOP(=O)(O)CO[C@@H](COC)Cn1cnc2c(N)nc(N)nc21` the value was 19.7 µM.

As a reminder, the pEC50 is the EC50 on a negative log10 scale, so that one unit is a factor of ten. Broadly, the CC50 is the concentration that lowers cell viability or growth by half. A low value points to greater toxicity to the cells.

These data come from ChEMBL document CHEMBL1811825, “Synthesis and antiviral evaluation of 9-(S)-[3-alkoxy-2-(phosphonomethoxy)propyl]nucleoside alkoxyalkyl esters: inhibitors of hepatitis C virus and HIV-1 replication” (Bioorg Med Chem, 2011).
